These results are taken from paper PMC11533547 (Poultry Science, 2024).

No end group written: not given here.

In one series the test system is DT40 cells. Briefly: MTT cell viability assay. It counts as cell-based, chicken. The following applies: 10 to 500 nM peptide, 24 h, OD450.
Another series addresses T1, chicken PD-1 protein (Gallus gallus, UniProt A0A1L1RYS1).
T1 sequence (A0A1L1RYS1 1-304): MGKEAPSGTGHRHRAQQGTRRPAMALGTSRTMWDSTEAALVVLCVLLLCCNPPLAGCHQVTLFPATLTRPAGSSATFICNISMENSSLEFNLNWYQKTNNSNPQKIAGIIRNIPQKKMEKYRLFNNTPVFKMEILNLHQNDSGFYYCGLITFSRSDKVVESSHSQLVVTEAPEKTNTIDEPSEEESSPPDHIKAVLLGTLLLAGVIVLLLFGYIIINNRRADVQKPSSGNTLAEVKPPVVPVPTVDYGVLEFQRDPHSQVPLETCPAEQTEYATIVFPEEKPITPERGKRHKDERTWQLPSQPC
As to the kind of experiment: MST affinity of peptides for chicken PD-1 protein. It counts as binding. A digest of the protocol: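 Chicken PD-1 protein labelled with a BLUE-NHS amine-reactive dye, then mixed in equal volumes with each peptide from a 2-fold dilution series in PBS (pH 7.4), 1800 to 0.054 nM. Incubated about 5 min, loaded into standard capillaries and read at once by microscale thermophoresis. Chicken PD-L1 protein (100 nM) as positive control. KD reported as the mean of 3 independent experiments.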

As for DAGLYHCLIEYGGADYKTINLK [gDK2-3], the “cell viability (cytotoxicity)” value with DT40 cells was “no significant effect on cell viability”. For the same sequence, the Kd (in general, the free concentration of one partner at which half of the binding sites on the other are occupied at equilibrium, for simple one-to-one binding) on chicken PD-1 protein turned out to be 9.73 nM.
